pIC50: −log10 of the molar value.
system: Ileum; assay: Antagonism of slow reacting substance of anaphylaxis-induced effect in guinea pig ileum; type: functional, tissue-based; conditions: Cavia porcellus
Procedure, shortened: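 SRS-A standard: heated supernatant of pooled rat peritoneal fluid taken 5 min after antigen challenge in passive peritoneal anaphylaxis. Assayed on isolated terminal guinea pig ileum in 4 mL Tyrode's with atropine 5 × 10⁻⁷ M and mepyramine maleate 10⁻⁶ M. Antagonist in water added 30 s before a submaximal SRS-A dose. At least three concentrations, more than one ileum. Bath concentration for 50% inhibition taken from log concentration-inhibition curve, by eye or best-fit line with 95% confidence limits.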

| SMILES | pIC50 |
| --- | --- |
| O=c1oc2cccc(OCCCOc3ccccc3)c2c(O)c1[N+](=O)[O-] | 4.74 |
| O=c1oc2ccc(OCCOc3ccccc3)cc2c(O)c1[N+](=O)[O-] | 4.77 |
| O=c1oc2ccc(OCCCOc3ccccc3)cc2c(O)c1[N+](=O)[O-] | 5.64 |
| O=c1oc2cc(OCCOc3ccccc3)ccc2c(O)c1[N+](=O)[O-] | < 5.00 |
| O=c1oc2cc(OCCCCCCOc3ccccc3)ccc2c(O)c1[N+](=O)[O-] | < 4.70 |
| O=c1oc2c(OCCCOc3ccccc3)cccc2c(O)c1[N+](=O)[O-] | < 4.70 |
| O=c1oc2cccc(OCCCc3ccccc3)c2c(O)c1[N+](=O)[O-] | < 4.70 |
| O=c1oc2ccc(OCCc3ccccc3)cc2c(O)c1[N+](=O)[O-] | 4.74 |
| O=c1oc2ccc(OCCCc3ccccc3)cc2c(O)c1[N+](=O)[O-] | 5.26 |
| O=c1oc2cc(OCCCCc3ccccc3)ccc2c(O)c1[N+](=O)[O-] | 5.35 |
| N#Cc1ccc(OCCCOc2ccc3c(O)c([N+](=O)[O-])c(=O)oc3c2)cc1 | < 5.00 |
| O=c1oc2cc(OCCCOc3ccc(-c4ccccc4)cc3)ccc2c(O)c1[N+](=O)[O-] | < 4.70 |
| Cc1ccc(OCCCOc2ccc3c(O)c([N+](=O)[O-])c(=O)oc3c2)cc1 | 5.35 |
| Cc1cccc(OCCCOc2ccc3c(O)c([N+](=O)[O-])c(=O)oc3c2)c1 | 5.36 |
| Cc1ccccc1OCCCOc1ccc2c(O)c([N+](=O)[O-])c(=O)oc2c1 | 6.23 |
| O=c1oc2cc(OCCCOc3ccc4c(c3)CCCC4)ccc2c(O)c1[N+](=O)[O-] | < 5.70 |
| Cc1ccc(OCCCOc2ccc3c(O)c([N+](=O)[O-])c(=O)oc3c2)c([N+](=O)[O-])c1 | < 5.00 |
| O=C(O)c1ccc(OCC(O)COc2ccc3c(O)c([N+](=O)[O-])c(=O)oc3c2)cc1 (stereo unspecified) | < 5.00 |
| CCCc1ccccc1OCC(O)COc1ccc2c(O)c([N+](=O)[O-])c(=O)oc2c1 (stereo unspecified) | 6.96 |
| CCCc1cc(F)ccc1OCC(O)COc1ccc2c(O)c([N+](=O)[O-])c(=O)oc2c1 (stereo unspecified) | 6.85 |
| CC(C)c1ccccc1OCC(O)COc1ccc2c(O)c([N+](=O)[O-])c(=O)oc2c1 (stereo unspecified) | 6.80 |
| CCCc1cc(C(C)=O)ccc1OCC(O)COc1ccc2c(O)c([N+](=O)[O-])c(=O)oc2c1 (stereo unspecified) | 6.15 |
| CC(=O)c1ccc(OCC(O)COc2ccc3c(O)c([N+](=O)[O-])c(=O)oc3c2)cc1O (stereo unspecified) | < 4.70 |
| CCc1cc(C(C)=O)c(O)cc1OCC(O)COc1ccc2c(O)c([N+](=O)[O-])c(=O)oc2c1 (stereo unspecified) | 5.46 |
| CCCc1c(O)c(C(C)=O)cc([N+](=O)[O-])c1OCC(O)COc1ccc2c(O)c([N+](=O)[O-])c(=O)oc2c1C (stereo unspecified) | 5.80 |

Second part, the molecule after the results:

| pIC50 | SMILES |
| --- | --- |
| < 4.70 | O=C(O)c1ccc(OCCCOc2ccc3c(O)c([N+](=O)[O-])c(=O)oc3c2)cc1 |
| < 5.00 | O=c1oc2cccc(OCCCCOc3ccccc3)c2c(O)c1[N+](=O)[O-] |
| 5.70 | O=c1oc2ccc(OCCCCCOc3ccccc3)cc2c(O)c1[N+](=O)[O-] |
| 6.11 | O=c1oc2ccc(OCCCCCCOc3ccccc3)cc2c(O)c1[N+](=O)[O-] |
| 5.80 | O=c1oc2cc(OCCCOc3ccccc3)ccc2c(O)c1[N+](=O)[O-] |
| 5.44 | O=c1oc2cc(OCCCCOc3ccccc3)ccc2c(O)c1[N+](=O)[O-] |
| 5.08 | O=c1oc2cc(OCCCCCOc3ccccc3)ccc2c(O)c1[N+](=O)[O-] |
| 4.66 | O=c1oc2ccc(OCc3ccccc3)cc2c(O)c1[N+](=O)[O-] |
| 5.82 | O=c1oc2cc(OCc3ccccc3)ccc2c(O)c1[N+](=O)[O-] |
| 5.36 | O=c1oc2cc(OCCc3ccccc3)ccc2c(O)c1[N+](=O)[O-] |
| 5.11 | O=c1oc2cc(OCCCc3ccccc3)ccc2c(O)c1[N+](=O)[O-] |
| 5.42 | O=c1oc2cc(OCCCCc3ccc(Cl)cc3)ccc2c(O)c1[N+](=O)[O-] |
| 5.60 | Cc1ccc(CCCCOc2ccc3c(O)c([N+](=O)[O-])c(=O)oc3c2)cc1 |
| 5.28 | Cc1cc(OCCCOc2ccccc2)cc2oc(=O)c([N+](=O)[O-])c(O)c12 |
| < 5.00 | CCc1cc2c(O)c([N+](=O)[O-])c(=O)oc2cc1OCCCOc1ccccc1 |
| 6.27 | CCCc1c(OCCCOc2ccccc2)ccc2c(O)c([N+](=O)[O-])c(=O)oc12 |

| pIC50 | SMILES |
| --- | --- |
| 6.00 | O=c1oc2cc(OCCCOc3ccc(F)cc3)ccc2c(O)c1[N+](=O)[O-] |
| 5.40 | O=c1oc2cc(OCCCOc3ccc(Cl)cc3)ccc2c(O)c1[N+](=O)[O-] |
| < 5.40 | COc1ccc(OCCCOc2ccc3c(O)c([N+](=O)[O-])c(=O)oc3c2)cc1 |
| 5.21 | CC(=O)c1ccc(OCCCOc2ccc3c(O)c([N+](=O)[O-])c(=O)oc3c2)cc1 |
| < 5.00 | COC(=O)c1ccc(OCCCOc2ccc3c(O)c([N+](=O)[O-])c(=O)oc3c2)cc1 |
| 5.55 | CC(=O)c1ccc(OCCCOc2ccc3c(O)c([N+](=O)[O-])c(=O)oc3c2)cc1O |
| 7.00 | CCCc1c(OCCCOc2ccc3c(O)c([N+](=O)[O-])c(=O)oc3c2)ccc(C(C)=O)c1O |
| 4.92 | O=c1oc2cc(OCC(O)COc3ccccc3)ccc2c(O)c1[N+](=O)[O-] (stereo unspecified) |
| 5.57 | CCc1ccccc1OCC(O)COc1ccc2c(O)c([N+](=O)[O-])c(=O)oc2c1 (stereo unspecified) |
| 6.30 | CC(=O)c1ccc(OCC(O)COc2ccc3c(O)c([N+](=O)[O-])c(=O)oc3c2)c(C)c1O (stereo unspecified) |
| 7.10 | CCCc1c(OCC(O)COc2ccc3c(O)c([N+](=O)[O-])c(=O)oc3c2)ccc(C(C)=O)c1O (stereo unspecified) |
| 6.82 | CCCc1c(OCC(O)COc2ccc3c(O)c([N+](=O)[O-])c(=O)oc3c2)ccc(C(=O)CC)c1O (stereo unspecified) |
| 7.60 | CCCc1c(OCC(O)COc2ccc3c(O)c([N+](=O)[O-])c(=O)oc3c2C)ccc(C(C)=O)c1O (stereo unspecified) |
| 7.30 | CCCc1c(OCC(O)COc2ccc3c(O)c([N+](=O)[O-])c(=O)oc3c2CC)ccc(C(C)=O)c1O (stereo unspecified) |
| 6.70 | CCCc1c(OCC(O)COc2ccc3c(O)c([N+](=O)[O-])c(=O)oc3c2CCC)ccc(C(C)=O)c1O (stereo unspecified) |
| 6.77 | CCCc1c(OCC(O)COc2ccc3c(=O)cc(C(=O)O)oc3c2CCC)ccc(C(C)=O)c1O (stereo unspecified) [FPL-55712] |

system: Rattus norvegicus; assay: Antiallergic activity against ip dosed passive peritoneal anaphylaxis rat model assessed as inhibition of histamine release in peritoneal fluid administered 30s prior to ovalbumin challenge measured per rat after 5 mins; type: functional; conditions: not given
Procedure, shortened: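 Rat anti-ovalbumin antiserum raised with Bordetella pertussis vaccine adjuvant; rats given 2 mL of 1:5 antiserum ip. 2 h later, Pontamine Sky Blue iv, then compound in 1 mL saline ip (saline controls), groups of 5–7, randomized. Challenge 30 s later ip with 5 mL Tyrode containing heparin 50 μg/mL and ovalbumin 0.4 mg/mL. Peritoneal fluid collected at 5 min for histamine. Dose reducing histamine to 50% of controls from log dose-response line, 95% confidence limits.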

| SMILES | ED50 |
| --- | --- |
| O=c1oc2cc(OCCCOc3ccccc3)ccc2c(O)c1[N+](=O)[O-] | 2.1 nM |
| CCCc1c(OCCCOc2ccc3c(O)c([N+](=O)[O-])c(=O)oc3c2)ccc(C(C)=O)c1O | 4.8 nM |
| CCCc1ccccc1OCC(O)COc1ccc2c(O)c([N+](=O)[O-])c(=O)oc2c1 (stereo unspecified) | 1.1 nM |
| CCCc1cc(F)ccc1OCC(O)COc1ccc2c(O)c([N+](=O)[O-])c(=O)oc2c1 (stereo unspecified) | 1.7 nM |
| CCCc1c(OCC(O)COc2ccc3c(O)c([N+](=O)[O-])c(=O)oc3c2)ccc(C(C)=O)c1O (stereo unspecified) | 6.5 ×10⁻¹⁰ M |
| CCCc1c(OCC(O)COc2ccc3c(O)c([N+](=O)[O-])c(=O)oc3c2C)ccc(C(C)=O)c1O (stereo unspecified) | 2.4 nM |
| CCCc1c(OCC(O)COc2ccc3c(O)c([N+](=O)[O-])c(=O)oc3c2CCC)ccc(C(C)=O)c1O (stereo unspecified) | 6.2 ×10⁻¹⁰ M |
| O=C([O-])c1cc(=O)c2c(OCC(O)COc3cccc4oc(C(=O)[O-])cc(=O)c34)cccc2o1.[Na+].[Na+] [CROMOLYN SODIUM] | 5.2 nM |
| CCCc1c(OCC(O)COc2ccc3c(=O)cc(C(=O)O)oc3c2CCC)ccc(C(C)=O)c1O (stereo unspecified) [FPL-55712] | 3.2 ×10⁻⁸ M |

Reference: ChEMBL document CHEMBL3228032, “Aryloxyalkyloxy- and aralkyloxy-4-hydroxy-3-nitrocoumarins which inhibit histamine release in the rat and also antagonize the effects of a slow reacting substance of anaphylaxis” (J Med Chem, 1979)
